From PubChem BioAssay
NR3A LBD binder: modulates the human NR3A ligand-binding domain; hit rate 2.5% among 340,000; Tm shift relative to glycine control, % at 25 µM; NR3A LBD differential scanning fluorimetry, Tm shift; 0% = protein alone, 100% = glycine-bound protein; AID 1259313;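 active = melting temperature shift of at least 10% of the positive control shift, at one fixed dose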
Hep lipid drop: hepatic lipid droplet formation modulation | hit rate 0.4% among 240,000 | AML12 mouse hepatocytes, oleate lipid droplets, BODIPY imaging | AID 1656 | inhibition, % at 6.5 µM;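 active = lipid droplet intensity inhibited by at least 50%, with more than 500 cells counted; inconclusive = wells with under 300 cells, treated as cytotoxic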
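Technique: fluorescence imaging, 20x objective, two fields per well / Assay system: AML12 hepatocytes (mouse) / Measure: % inhibition of lipid droplet signal / Doses: 6.5 µM single-point dosing / Incubation: overnight exposure / Reagent: 100 µM oleic acid challenge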
GASC-1 inh: blocks human GASC-1 demethylase activity | GST-JMJD2C(1-420) H3K9me3 demethylation, DELFIA europium | AID 2099 | hit rate 0.069% among 330,000 | inhibition, % at 2.35 µM;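 active = more than half of a compound's replicate wells show inhibition beyond 50%, single wells judged on their own value; inconclusive = some, but no more than half, of replicates pass 50% inhibition; inactive = no replicate passes 50% inhibition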;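 note: signal counts dimethyl H3K9 product captured on neutravidin plate; 0% = median of DMSO wells and 100% = 0.3 times that DMSO median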
Target sequence (Q9H3R0 1-420 limits assumed): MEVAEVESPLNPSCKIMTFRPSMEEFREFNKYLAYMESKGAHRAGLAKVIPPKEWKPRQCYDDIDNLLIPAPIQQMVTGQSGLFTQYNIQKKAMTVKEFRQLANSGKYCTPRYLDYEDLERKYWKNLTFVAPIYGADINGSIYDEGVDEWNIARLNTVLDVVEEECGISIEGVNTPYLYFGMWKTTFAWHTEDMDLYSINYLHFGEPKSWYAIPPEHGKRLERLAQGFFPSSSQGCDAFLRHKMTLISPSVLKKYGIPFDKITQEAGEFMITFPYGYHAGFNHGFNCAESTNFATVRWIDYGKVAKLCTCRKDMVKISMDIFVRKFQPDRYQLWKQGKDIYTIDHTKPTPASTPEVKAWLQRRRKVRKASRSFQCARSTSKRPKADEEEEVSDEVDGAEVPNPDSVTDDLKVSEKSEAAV
aDG glyco up: alpha-DG glycosylation activation. AID 624168. activation, % at 10 µM. hit rate 0.22% among 360,000. Pro5-aDG cells, alpha-DG glycosylation AlphaScreen (IIH6); 0% Pro5, 100% B10-LARGE cell signal;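 active = activation of at least 8% versus controls, or a plate z-score of at least 8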;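 note: Pro5 are CHO cells carrying HIG-tagged alpha-DG that lacks glycosylation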
GC-A act: GC-A (human) enzyme activation. P16066. HEK293 GC-A cells, cGMP TR-FRET, EC30 ANP; 0% at EC30 ANP, 100% saturating ANP. activation, % at 10 µM. hit rate 0.14% among 370,000. AID 1671463; in the data active = activation above about 40%
GC-B act: GC-B (human) receptor activation; activation, % at 10 µM; hit rate 0.11% among 370,000; P20594; HEK293-GC-B cells, CNP EC30, cGMP TR-FRET; 0% at EC30 CNP, 100% saturating CNP; AID 1920062;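 active = activation at 10 µM reaching about 35% in either raw or pattern-adjusted values, limit read from the data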
Active calls of the source: *; ? = inconclusive; / = no result shown. In the library only some 3% were active in any assay of this set; here they are far more common.

SMILES	NR3A LBD binder	Hep lipid drop	GASC-1 inh	aDG glyco up	GC-A act	GC-B act
O=C(O)Cc1ccc(NC(=O)c2ccc3c(c2)C(=O)N(Cc2ccccc2)C3=O)cc1	/	/	/	0	-1	-1
COc1ccccc1CNC(=O)C[C@H]1CC[C@H]2[C@@H](COc3ccc(NC(=O)Nc4ccccc4)cc3C(=O)N2C)O1	/	/	/	/	1	11
N#Cc1cccc(NC(=O)OC2CC3CC2[C@H]2CCCCN2[C@H]3Cc2ccccc2)c1 (stereo partly drawn)	/	/	/	/	-2	-4
CCOc1ccc(NC(=O)c2ccc(NC(=O)c3ccc(NC(N)=O)cc3)cc2)cc1	27*	/	9	0	-4	1
CCNC(=S)NNC(=O)CSc1nc2ccccc2c(=O)n1-c1ccc(Cl)cc1	/	/	/	/	-3	5
CCn1c2ccccc2c2cc(/C=N/NC(=O)c3ccc(O)cc3)ccc21	38*	13	-26	0	-19	-8
C=CCNC(=S)Nc1c(C(=O)OC)[nH]c2cc(OC)ccc12	2	4	2	0	20	36*
CN(Cc1ccccc1)C(=O)c1ccc(Nc2nc(C(N)Cc3ccc(C(F)(F)F)cc3)cs2)nc1 (stereo not drawn)	/	/	/	0	0	-12
Cc1ccc(CNC(=O)C2CCN(S(=O)(=O)c3c(C)noc3C)CC2)cc1	0	12	0	0	3	-7
Cc1ccc(-n2c(SCC(=O)Nc3ccc4c(c3)OCCO4)nnc2-c2cnccn2)cc1	/	/	/	/	-4	5
Cc1cc(NC(=O)/C=C/c2cccc(Cl)c2)n(-c2nc3ccccc3[nH]2)n1	11*	-2	12	0	10	-3
O=C(/C=C/c1ccccc1)CC(=O)c1ccccc1O	13*	-2	0	0	-2	-2
O=c1c2ccccc2oc2cc(Br)ccc12	13*	/	/	0	0	-2
COc1cccc(NC(=O)c2cccc(C(=O)Nc3cccc(OC)c3)c2)c1	3	/	5	0	1	5
CC(c1c[nH]c2ccccc12)c1c[nH]c2ccc(Br)cc12 (stereo not drawn)	/	/	/	/	-7	-9
CCc1ccccc1N(CC(=O)Nc1cccnc1)S(=O)(=O)c1ccccc1	12*	-55	0	0	0	0
CCn1c2ccccc2c2cc(/C=N/NC(=O)c3ccncc3)ccc21	-1	4	5	0	-18	-9
CCOC(=O)[C@]12CCCC=C1N(CCCOC)C(=O)[C@@H]2CC(=O)N1CCN(C(=O)c2ccco2)CC1	/	/	/	/	-3	3
Oc1cccc(C2c3[nH]c4ccccc4c3CCN2Cc2ccc3c(c2)CCO3)c1 (stereo not drawn)	11*	-10	-2	0	-3	-4
CCCCn1c(N)c(N(Cc2ccccc2OC)C(=O)CN2C(=O)NC3(CCCC3)C2=O)c(=O)[nH]c1=O	-2	/	8	0	2	4
COc1ccc(CC2=C(O)c3ccccc3C(=O)C2=O)cc1	1	-4	5	0	0	3
C[C@]12CC(O)C3C(CCC4=CC(=O)CC[C@@]43C)C1CCC2c1csc(-c2ccccc2)n1 (stereo partly drawn)	13*	10	20	1	13	2
CC(C)[C@H](NS(=O)(=O)c1ccccc1)C(=O)OCC(=O)NC(=O)c1cccn1C	-4	14	-1	0	8	-5
O=C1NC(c2ccc(Br)cc2)c2c(-c3ccccc3)n[nH]c21 (stereo not drawn)	/	/	/	/	-13	-17
O=C(CCN1CCCCCC1)c1ccccc1	5	/	6	0	71*	-1
SMILES	NR3A LBD binder	Hep lipid drop	GASC-1 inh	aDG glyco up	GC-A act	GC-B act
Clc1ccc(C=Cc2ccccn2)cc1	3	/	/	0	6	-3
NS(=O)(=O)c1ccc(N2N=C(c3ccccc3)CC2c2cccc(Cl)c2)cc1 (stereo not drawn)	24*	/	/	1	-3	0
CCCC(=O)OC12CCCN(C1)/C(=C/c1cccc(Cl)c1)C2 (stereo not drawn)	/	/	/	/	-3	-5
CCCN(CCC)S(=O)(=O)c1ccc(C(=O)Nc2nnc(-c3cc(OC)cc(OC)c3)o2)cc1	1	12	5	5.5*	/	/
Cc1ccc(SCCNC(=O)c2ccc(C)c(S(=O)(=O)Nc3cccc(C)c3)c2)cc1	7	/	8	0	-1	0
COC(=O)[C@]1(C)N[C@H](CN(C)C(=O)Nc2ccccc2)[C@@H]2C(=O)N(C)C(=O)[C@@H]21	13*	/	17	0	3	1
O=C(Nc1ccc(F)cc1)Nc1c(-c2ccc(F)cc2)nc2ncccn12	/	/	/	/	2	7
Cc1ccc(CN2C(=O)c3ccccc3NC2c2cc(Br)ccc2O)cc1 (stereo not drawn)	22*	-26	-7	0	-8	-5
CCOC(=O)c1cc(-c2csc(COc3ccccc3)n2)on1	1	7	-2	0	67*	15
O=C(COC(=O)c1ccc(NS(=O)(=O)c2cccs2)cc1O)NCc1ccccc1	-4	3	22	0	-2	1
Cc1ccc(S(=O)(=O)Nc2ccc(-c3csc(-c4ccccc4)n3)cc2)cc1	24*	-2	-9	0	-4	-4
COc1ccccc1-c1oc2ccccc2c1-c1ccc2cc[nH]c2c1	21*	/	-9	3	-2	-8
COCCNC(=O)C1(C)CCCN(C(=O)c2ccccc2)C1 (stereo not drawn)	/	/	/	0	4	5
O=C(OCc1c(-c2ccccc2)ncc2ccccc12)c1ccc(F)cc1	14*	/	-6	1	5	2
COc1ccc(-n2nc([N+](=O)[O-])c(=NCCc3ccc(OC)c(OC)c3)n2O)cc1	23*	-13	2	0	-4	6
CC(=O)c1ccc(NC(=O)CCC(=O)OCC(=O)c2cccc([N+](=O)[O-])c2)cc1	62*	4	1	0	/	/
Cc1ccc(S(=O)(=O)NCC2CCCO2)cc1 (stereo not drawn)	-1	4	1	0	1	2
CC(=O)Nc1ccc2ccccc2c1	0	17	-12	0	/	/
CCN1C[C@@H]2[C@@H]3C(=O)N(Cc4ccccc4)C(=O)[C@@H]3[C@](Cc3ccccc3)(C1=O)N2C(=O)c1ccc(Cl)cc1	1	/	/	0	-12	-17
CCCCCCNCC(=O)N1CCC(Cc2ccccc2)CC1	-2	-7	1	1	2	0
CN(Cc1ccccc1)C(=O)OCc1cn(Cc2ccc(F)c(F)c2)nn1	/	/	/	/	0	7
Cc1ccccc1N1CCN(S(=O)(=O)c2ccc3c(c2)oc(=O)n3C)CC1	/	/	/	/	1	-3
NC(=O)Cn1nc(C(F)(F)F)c2c1CCCC2	27*	-20	-11	0	-1	7
